Activity calls are given as the source filed them. The calls are words filed in the database; no cut-off is given here.
Columns and labels:
[1] = tested on: Mus musculus; assay: Effect on glucose level in 5-week old apoE -/- C57BL/6J mouse fed on western diet and 15 mg/kg/day, po drug simultaneously in 5-11 week early intervention study; type: functional
Outline: (§1)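 Male Apoe−/− mice on western diet (21% fat, 0.21% cholesterol) from 4–5 weeks of age. Oral gavage for 6 weeks from age 5 or 12 weeks; vehicle 10% 1-methyl-2-pyrrolidone, 5% cremophor EL with ethanol in water. Blood taken after 6 h fast before and after treatment. Glucose by meter; insulin by ELISA; lipids and glycerol colorimetric.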

[2] = tested on: Mus musculus; assay: Effect on cholesterol level in 5-week old apoE -/- C57BL/6J mouse fed on western diet and 15 mg/kg/day, po drug simultaneously in 5-11 week early intervention study; type: functional; outline: as §1
[3] = tested on: Mus musculus; assay: Effect on free fatty acid level in 5-week old apoE-/- C57BL/6J mouse fed on western diet and 15 mg/kg/day, po drug simultaneously in 5-11 week early intervention study; type: functional; outline: as §1
[4] = tested on: Mus musculus; assay: Effect on adiponectin level in 5-week old apoE-/- C57BL/6J mouse fed on western diet and 15 mg/kg/day, po drug simultaneously in 5-11 week early intervention study; type: functional; outline: as §1
[5] = tested on: Mus musculus; assay: Reduction of total liver triglyceride level in ob/ob mouse at 40 mg/kg/day, po; type: functional, organism-based
Outline: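 Male ob/ob mice were gavaged with 40 mg kg⁻¹ d⁻¹ or vehicle for 6 weeks from 8 weeks of age, n = 6 per group. Total liver lipids were extracted by the Bligh–Dyer method and triglyceride content was determined.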

[6] = tested on: THP-1; assay: Reduction of IL1-beta expression in human THP1 cells expressing aP2 relative to control; type: functional, cell-based
[7] = tested on: THP-1; assay: Reduction of IL6 expression in human THP1 cells expressing aP2 relative to control; type: functional, cell-based
[8] = tested on: THP-1; assay: Reduction of TNF expression in human THP1 cells expressing aP2 relative to control; type: functional, cell-based
[9] = Reduction of TNF expression in mouse aP2+/+ macrophage cells relative to control; type: functional, cell-based
Outline: (§2)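 Mouse aP2⁺/⁺ and aP2-reconstituted aP2⁻/⁻ macrophage lines were grown in RPMI with FBS or 5% LPDS, with inhibitor in DMSO or vehicle. Mcp-1, Il1β, Il6 and Tnf mRNA were measured by SYBR Green qRT-PCR (annealing at 58 °C, 50 cycles), normalized to 18s rRNA and then to untreated cells. Mean ± s.e.m.; at least triplicate.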

[10] = Reduction of TNF expression mouse aP2-/-R macrophage cells (re-expression of aP2) relative to control; type: functional, cell-based; outline: as §2
[11] = tested on: Mus musculus; assay: Decrease in triglyceride level in ob/ob mouse at 40 mg/kg/day, po after 6 weeks relative to control; type: functional
[12] = tested on: Mus musculus; assay: Increase in free fatty acid level in ob/ob mouse at 40 mg/kg/day, po after 6 weeks relative to control; type: functional
Outline: (§3)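 Male ob/ob mice given oral gavage daily for 6 weeks from 8 weeks old, n = 6 per group. Blood taken after 6 h fast before and after treatment; fed glucose taken at week 2. Glucose by meter on 3 μl whole blood, insulin by ultrasensitive ELISA, cholesterol, FFA and glycerol by colorimetric microplate assays.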

[13] = tested on: Mus musculus; assay: Increase in whole body glucose disposal and glucose infusion rate in ob/ob mouse at 40 mg/kg/day, po after 4 weeks by hyperinsulinemic-euglycaemic clamp studies; type: functional, organism-based
Outline: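 Clamps were run in ob/ob mice after 4 weeks of oral gavage at 40 mg kg⁻¹ d⁻¹ (vehicle n = 7, treated n = 9), with jugular catheters placed 4 days earlier. Insulin was infused at 12.5 mU kg⁻¹ min⁻¹, 25% glucose at variable rates held basal glycaemia, and ³H-glucose ran at 0.1 μCi min⁻¹. Clamp hepatic glucose production = whole-body uptake minus glucose infusion rate.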

[14] = tested on: Mus musculus; assay: Increase in glucose uptake in epididymal fat in ob/ob mouse at 40 mg/kg/day, po after 4 weeks by hyperinsulinemic-euglycaemic clamp studies relative to control; type: functional, organism-based
Outline: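 Ob/ob mice after 4 weeks of treatment, jugular catheterized 4 days earlier. Clamp with insulin at 12.5 mU kg⁻¹ min⁻¹, variable 25% glucose to hold basal glucose, and ³H-glucose at 0.1 μCi min⁻¹ with 2-¹⁴C-DG. Tissue uptake computed from the fitted plasma 2-¹⁴C-DG curve and tissue 2-¹⁴C-DG-6-phosphate content. n = 7 and 9.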

[15] = tested on: Mus musculus; assay: Effect on insulin level in 5-week old apoE-/- C57BL/6J mouse fed on western diet and administered with 15 mg/kg/day, po drug at 12 week in 12-18 week late intervention study; type: functional; outline: as §1
[16] = tested on: Mus musculus; assay: Effect on free fatty acid level in 5-week old apoE-/- C57BL/6J mouse fed on western diet and administered with 15 mg/kg/day, po drug at 12 week in 12-18 week late intervention study; type: functional; outline: as §1
[17] = tested on: Mus musculus; assay: Effect on glycerol level in 5-week old apoE-/- C57BL/6J mouse fed on western diet and administered with 15 mg/kg/day, po drug at 12 week in 12-18 week late intervention study; type: functional; outline: as §1
[18] = tested on: THP-1; assay: Reduction of transformation of human THP1 cells to foam cells at 25 uM after 3 days relative to control; type: functional, cell-based
Outline: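 PMA-differentiated THP-1 macrophages (100 nM, 24 h) were loaded with 50 μg ml⁻¹ acLDL for 24 h in 5% LPDS, then treated 3 days with 25 μM inhibitor or DMSO in 10% FBS. Cells were fixed in 10% formalin for 90 min and stained with Oil Red O for 3 h to view foam cells.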

[19] = target: Apolipoprotein A-I (Homo sapiens) (UniProt P02647); assay: Increase in APOA1-mediated cholesterol in human THP1 cells at 25 uM relative to control; type: cell-based; conditions: THP-1
Sequence of Apolipoprotein A-I (Homo sapiens) (P02647 whole entry): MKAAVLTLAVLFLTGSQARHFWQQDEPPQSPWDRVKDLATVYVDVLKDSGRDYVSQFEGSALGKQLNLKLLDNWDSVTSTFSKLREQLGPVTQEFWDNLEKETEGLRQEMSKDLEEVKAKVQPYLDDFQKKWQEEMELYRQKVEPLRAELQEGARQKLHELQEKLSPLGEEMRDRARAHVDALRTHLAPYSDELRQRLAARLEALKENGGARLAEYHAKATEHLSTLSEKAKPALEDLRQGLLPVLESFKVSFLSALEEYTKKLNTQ
Outline: (§4)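 Macrophages loaded 24 h in RPMI with 5% LPDS, 1 μCi ml⁻¹ ³H-cholesterol and 50 μg ml⁻¹ acLDL, ± 25 μM inhibitor. Equilibrated 24 h in 0.2% fatty-acid-free BSA ± inhibitor, then 4 h ± APOA1 20 μg ml⁻¹. Efflux = medium ³H as % of total, per mg protein; mouse lines normalized to untreated aP2+/+.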

[20] = tested on: THP-1; assay: Increase in ABCA1 protein level in human THP1 cells at 25 uM relative to control; type: functional, cell-based
[21] = tested on: Macrophage; assay: Increase in cholesterol efflux in mouse aP2+/+ macrophage cells at 25 uM relative to control; type: functional, cell-based; outline: as §4
[22] = tested on: Macrophage; assay: Increase in cholesterol efflux in mouse aP2-/-R macrophage cells (re-expression of aP2) at 25 uM relative to control; type: functional, cell-based; outline: as §4
[23] = tested on: Macrophage; assay: Increase in cholesterol efflux in mouse aP2-/- macrophage cells at 25 uM relative to control; type: functional, cell-based; outline: as §4
[24] = tested on: Mus musculus; assay: Decrease in Mcp1 expression in ob/ob mouse adipose tissue at 40 mg/kg/day, po; type: functional, organism-based
[25] = tested on: Mus musculus; assay: Decrease in IL6 expression in ob/ob mouse adipose tissue at 40 mg/kg/day, po; type: functional, organism-based
[26] = tested on: Mus musculus; assay: Decrease in TNF expression in ob/ob mouse adipose tissue at 40 mg/kg/day, po; type: functional, organism-based
[27] = tested on: Mus musculus; assay: Decrease in blood glucose level in fed ob/ob mouse at 40 mg/kg/day, po after 2 weeks; type: functional, organism-based; outline: as §3
[28] = tested on: Mus musculus; assay: Decrease in blood glucose level in fasted ob/ob mouse at 40 mg/kg/day, po after 6 weeks; type: functional, organism-based; outline: as §3

CCc1c(-c2ccccc2)c(-c2ccccc2)nn1-c1ccccc1-c1cccc(OCC(=O)O)c1
Activity [1]: 133.2 mg/dL | Activity [2]: 1465.3 mg/dL | Activity [3]: 2 mM | Activity [4]: 8.59 µg/mL | Activity [5]: Active | Activity [6]: Active | Activity [7]: Active | Activity [8]: Active | Activity [9]: Active | Activity [10]: Active | Activity [11]: 58 mg/dL | Activity [12]: 0.9 mM | Activity [13]: Active | Activity [14]: Active | Activity [15]: 2.19 ng/mL | Activity [16]: 2.55 mM | Activity [17]: 3.55 mM | Activity [18]: Active | Activity [19]: Active | Activity [20]: Active | Activity [21]: Active | Activity [22]: Active | Activity [23]: inactive | Activity [24]: Active | Activity [25]: Active | Activity [26]: Active | Activity [27]: Active | Activity [28]: Active

— ChEMBL document CHEMBL1142233, “Treatment of diabetes and atherosclerosis by inhibiting fatty-acid-binding protein aP2” (2007)
